# Screens deposited in PubChem by The Scripps Research Institute Molecular Screening Center.
# A selection: hits, their analogues and other compounds. The true share with any hit is near 1.8%.
# TCR CD3 inh: inhibitors of human TCR-CD3 interaction, primary screen, biochemical, fluorescence, TAMRA-labeled TCR probe; inhibition, % at 9.4 µM; 360,000 compounds, 0.37% hits; AID 651800, 2012; in the data active = inhibition above about 19%;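 also: recombinant mutant TCR 2C K166C tagged with TAMRA read by polarization; 0% = receptor in buffer alone and 100% = receptor with positive control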
# DDE Tn7 FP inh: inhibitors of Tn7 peptide binding to fibrin DD(E), primary screen, biochemical, fluorescence polarization, human fibrin, Tn7 probe; FP displacement of FITC-Tn7 peptide from fibrin DD(E); 0% = median of compound wells per plate; 370,000 compounds, 0.13% hits; inhibition, % at 8.3 µM;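 active = inhibition above the mean of compounds falling within the control limits plus 3 SD of them, cut at about 14% in these data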;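 also: 0% = plate median of compound wells and 100% = 10 µM Aha-Tn7 peptide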
#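 System: human fibrin DD(E); quantity: Fibrin-DD(E) at 2 µM final; also added: fluorescent Tn7 probe at 0.1 µM; compound dosing: single nominal test concentration of 8.3 µM per compound; schedule: 10 min preincubation, 3 h with tracer, room temperature; detection: fluorescence polarization of the labelled Tn7 tracer; repeats: one replicate per compound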
# DDE Tn6 FP inh: inhibitors of Tn6 peptide binding to fibrin DD(E), primary screen, biochemical, fluorescence polarization, human fibrin, Tn6 probe | Fibrinogen beta chain (Homo sapiens), P02675 | Fibrin DD(E) TRITC-Tn6 fluorescence polarization displacement | inhibition, % at 8.3 µM | 370,000 compounds, 0.21% hits;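 active = inhibition above a per-campaign cutoff: mean of compounds within control limits plus 3 SD, cut at about 15% in these data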;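 also: 0% = median of all compound wells on the plate and 100% = blocking peptide control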
# HTRA1 inhibitor: HTRA1 serine protease inhibitors, primary screen, biochemical, fluorescence polarization, HTS; AID 504803, 2011; Q92743; inhibition, % at 5.96 µM; recombinant HTRA1, FP-rhodamine activity-based probe; 340,000 compounds, 0.5% hits; in the data active = inhibition above about 36%;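 also: 0% = enzyme with DMSO and 100% = wells lacking enzyme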
# mABHD4 FP: ABHD4 inhibitors, primary screen, biochemical, fluorescence polarization, mouse; (Lyso)-N-acylphosphatidylethanolamine lipase (Mus musculus), Q8VD66; purified mABHD4, FP-Rh probe fluorescence polarization; inhibition, % at 8.92 µM; 370,000 compounds, 0.54% hits; AID 720543, 2013;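 active = inhibition exceeding the mean over every tested compound plus 3 SD, cut at about 30% in these data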;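 also: 0% = plate median of compound wells and 100% = S159A mutant with DMSO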
# Target sequence (Q8VD66 whole entry, looked up): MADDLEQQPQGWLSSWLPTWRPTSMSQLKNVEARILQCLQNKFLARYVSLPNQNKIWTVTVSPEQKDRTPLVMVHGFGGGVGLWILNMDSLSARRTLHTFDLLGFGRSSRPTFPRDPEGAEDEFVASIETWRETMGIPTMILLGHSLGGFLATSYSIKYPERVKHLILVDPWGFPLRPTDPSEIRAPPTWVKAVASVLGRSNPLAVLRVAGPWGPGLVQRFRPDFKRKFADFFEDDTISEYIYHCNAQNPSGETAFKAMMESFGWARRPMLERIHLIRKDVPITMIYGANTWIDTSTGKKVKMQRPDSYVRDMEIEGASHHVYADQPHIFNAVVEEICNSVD
#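 Test system: mouse ABHD4 enzyme, wild type. Reagent: FP-Rh fluorescent activity-based probe, added after compound pre-incubation. Timing: pre-incubation 45 min, probe exposure 60 min, at 25 °C. Technique: FP readout, ex 525 nm / em 598 nm. Benchmarks: high control S159A mutant with DMSO, low control median of compound wells.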
# SIAE inh: human SIAE inhibitors, primary screen, biochemical, fluorescence polarization, FP-Rh probe, 1536-well HTS. Sialate O-acetylesterase (Homo sapiens), Q9HAT2. SIAE FP-Rh probe binding. inhibition, % at 9.66 µM. 370,000 compounds, 0.69% hits;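 active = inhibition above a cutoff: mean of compounds within the control limits plus 3 SD of those, cut at about 17% in these data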;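 also: 0% = plate median of compound wells and 100% = probe without SIAE protein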
# Tn7 DDE conf: inhibitors of Tn7 peptide binding to fibrin DD(E), confirmation, biochemical, fluorescence polarization, human fibrin, Tn7 probe | FP displacement of TRITC-Tn7 peptide from DD(E); 0% set at plate's compound-well median | shares compounds with DDE Tn7 FP inh | 460 compounds, 5% hits | inhibition, % at 8.3 µM;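 active = inhibition above the campaign cutoff, the mean of compounds within control limits plus 3 SD, cut at about 14% in these data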;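 also: 100% = median FP of high control wells holding Aha-Tn7 inhibitor peptide; displacers lower polarization since freed probe rises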
# DDE Tn7 FP ctr: DD(E)-Tn7 binding inhibition, counter-screen | shares compounds with DDE Tn7 FP inh | fibrin DD(E), TRITC-Tn7 probe displacement, fluorescence polarization | inhibition, % at 8.3 µM | 460 compounds, 3% hits;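 active = inhibition above the cutoff, the mean of compounds lying between the control bounds plus 3 SD of those compounds, cut at about 17% in these data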;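 also: 0% = median of compound sample wells and 100% = excess unlabeled Aha-Tn7 peptide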
# * = called active by the depositor; · = no result shown.
SMILES,TCR CD3 inh,DDE Tn7 FP inh,DDE Tn6 FP inh,HTRA1 inhibitor,mABHD4 FP,SIAE inh,Tn7 DDE conf,DDE Tn7 FP ctr
CC(C)(C)NC(=O)NC(=O)COC(=O)c1ccc(OC(F)(F)F)cc1,3,14*,3,15,-2,-2,1,-10
Cc1ccc(NC(=O)c2ccc(NCCCN3CCC(C)CC3)c([N+](=O)[O-])c2)cc1F,5,15*,-6,-1,-2,8,3,3
Cc1cccc(NC(=O)c2cc(Cl)ccc2[N+](=O)[O-])c1,3,14*,2,-9,-2,2,0,-1
CCC(C)(C)NC(=O)C(c1ccccn1)N(C(=O)c1csnn1)C1CCCCC1 (configuration not stated),7,14*,2,6,1,-3,1,-2
COc1ccc(-n2nnnc2CNC(=O)C2CC(=O)N(c3ccc(F)cc3)C2)cc1 (configuration not stated),-3,14*,-1,7,1,10,7,0
O=C(CN(Cc1cccs1)C(=O)CNS(=O)(=O)c1ccc(Cl)cc1)NCc1ccco1,9,15*,3,-3,1,5,3,-2
S=C(Nc1ccccc1Cl)OCCN1CCCC12CCC(c1ccccc1)CC2 (configuration not stated),·,5,8,·,4,2,·,·
Nc1[nH]n2c(=O)cc(-c3ccccc3)nc2c1N=Nc1ccccc1,-8,5,-6,6,8,-1,·,·
C=CCN1C(=O)[C@@H](CC(=O)NCc2cccs2)[C@]2(C(=O)OCC)CCCCC/C=C/12,·,5,-10,·,0,11,·,·
N#CCC[C@@H]1CC[C@]2(CCCN(S(=O)(=O)c3ccccc3)C2)O1,·,-4,-2,·,-10,0,·,·
Cc1ccc(-n2c(SCC(=O)NN=Cc3c[nH]c4ccccc34)nnc2-c2ccccc2)cc1,·,1,-1,·,1,-1,·,·
O=S1(=O)CC(N2CCCC2)CN1 (configuration not stated),·,5,8,·,2,3,·,·
O=C(CSc1nnc(Cc2ccccc2)o1)NCCN1C(=O)CSC1=O,4,16*,1,-2,4,-8,9,4
Cc1cc(C(=O)NNc2c(Cl)cccc2Cl)no1,0,14*,3,-6,-6,1,2,-3
O=C(CP(=O)(c1ccccc1)c1ccccc1)Nn1cnnc1,-1,17*,2,9,5,2,-1,-4
CCOC(=O)c1c(-c2ccccc2)oc2ccc(O)c(CN3CCCC3)c12,1,15*,4,-4,2,-1,-2,-7
COc1ccc(S(=O)(=O)N2CCOCC2)cc1NC(=O)c1ccc(OC(F)F)cc1,1,15*,-5,-10,-1,-6,-7,-12
COc1ccc(NS(=O)(=O)c2cc(N=Nc3c(O)[nH]c(=O)[nH]c3=O)ccc2OC)cc1Br,7,-1,-6,4,18,-4,·,·
Cc1ccc(NC(=S)Nc2cc(C(=O)O)ccc2N2CC3CC(C2)c2cccc(=O)n2C3)cc1C (configuration not stated),2,1,-2,0,7,9,·,·
Cn1c(=O)c2[nH]c(SCC(=O)NCCc3cccc(F)c3)nc2n(C)c1=O,·,-1,7,·,-2,1,·,·
COc1cc2c(cc1NC(=O)CSc1nnc(-c3ccccc3F)n1-c1ccc(C)cc1)oc1ccccc12,·,2,-8,·,-9,4,·,·
O=C(NC1=N[C@@]2(C=C3CCCCC3n3c(=O)n(-c4ccccc4)c(=O)n32)[C@H](Cc2ccccc2)N1Cc1ccccc1)c1ccccc1 (some centres not stated),·,1,-5,·,20,9,·,·
O=C(N/C(C(=O)N1CCOCC1)=C(\Sc1ncccn1)c1ccccc1)c1ccccc1,1,15*,9,5,2,0,2,-1
O=C(CSc1nnc(NC(=O)C2CC(=O)N(c3ccc(F)cc3)C2)s1)NC1CCCC1 (configuration not stated),8,14*,10,1,0,-2,9,4
Cc1ccc(NCc2nnc(SCC(=O)O)n2-c2ccc(C)cc2)cc1,-3,2,1,4,2,3,·,·
SMILES,TCR CD3 inh,DDE Tn7 FP inh,DDE Tn6 FP inh,HTRA1 inhibitor,mABHD4 FP,SIAE inh,Tn7 DDE conf,DDE Tn7 FP ctr
Cn1c(CC(=O)Nc2ccccc2Cl)nnc1SCC(=O)Nc1nncs1,-1,14*,2,1,-7,3,-8,-11
CCc1nc2ccc(C(=O)Nc3cc(-c4ccccc4)ccc3OC)cn2c1N(C)CCCc1ccccc1,0,-6,0,·,16,1,·,·
COc1ccc(-n2c(Cc3cccs3)nnc2SCC(=O)Nc2cccc3ccccc23)cc1,·,7,-4,·,-11,-6,·,·
O=C(NNC(=O)c1cc(-c2ccccc2)nc2ccccc12)c1csc(N2CCOCC2)n1,-4,15*,-2,-10,-9,-4,-1,-18
O=C(Nc1ccc2ccccc2c1)C1CC2CCC1C2 (configuration not stated),·,4,-5,·,-17,0,·,·
CN(CCC1CCOCC1)C(=O)CC1C(=O)NCCN1C/C=C/c1ccccc1 (configuration not stated),4,-2,4,5,1,1,·,·
O=C(c1cccc(F)c1)N1CCCC(c2nc(-c3cccs3)no2)C1 (configuration not stated),·,15*,0,·,-6,-4,3,-2
CC(C)CN1C(=O)C[C@@]2(C(=O)N(C)c3ccc(NC(=O)c4cc(F)ccc4F)cc32)C1c1ccccc1 (some centres not stated),·,-1,-2,·,0,-110,·,·
Cc1ccccc1S(=O)Cc1ccc(C(=O)NC2CCN(Cc3ccccc3)CC2)o1 (configuration not stated),0,14*,-10,7,1,7,5,-4
C=CCn1c(C)cc(-c2csc(NCC)n2)c1C,-3,6,-3,30,21,8,·,·
COc1cccc(C(=O)N/N=c2/oc3ccccc3cc2C(N)=O)c1,-10,14*,-1,-9,7,5,0,-1
COc1ccccc1-c1sc2ccccc2c1C#Cc1ccc(N(C)C)cc1,-10,14*,-4,9,0,9,4,4
O=C(C1CCN(S(=O)(=O)c2cccc([N+](=O)[O-])c2)CC1)N1CCOCC1,5,14*,4,-2,-2,-2,1,-3
